Ki, Selectivity and Ratio data for 16 compounds are collected here from ChEMBL document CHEMBL1132229, “3,7-Disubstituted-1,2,3,4-tetrahydroisoquinolines display remarkable potency and selectivity as inhibitors of phenylethanolamine N-methyltransferase versus the alpha2-adrenoceptor” (J Med Chem, 1999).

The target of one test is T1, Phenylethanolamine N-methyltransferase (Bos taurus, UniProt P10938).
T1 sequence (P10938 whole entry): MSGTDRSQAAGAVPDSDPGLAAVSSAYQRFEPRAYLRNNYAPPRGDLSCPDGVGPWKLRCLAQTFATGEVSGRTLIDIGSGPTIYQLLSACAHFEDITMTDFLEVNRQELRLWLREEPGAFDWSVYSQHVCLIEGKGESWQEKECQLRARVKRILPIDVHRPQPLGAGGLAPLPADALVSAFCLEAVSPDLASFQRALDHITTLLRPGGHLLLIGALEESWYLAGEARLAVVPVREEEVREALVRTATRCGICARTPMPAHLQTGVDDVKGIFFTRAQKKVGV
The test can be described thus: In vitro inhibitory activity against bovine adrenal phenylethanolamine N-methyl transferase.
The Ki is a dissociation constant, usually derived from enzyme kinetics or from competition with a known ligand. Read a high Ki as lower affinity. With `O=C(O)C1Cc2ccccc2CN1` (centres undefined), the Ki is > 2000 µM.

A further test concerns the target T1, Phenylethanolamine N-methyltransferase. Kind of test: In vitro inhibitory activity against bovine adrenal Phenylethanolamine N-Methyltransferase (for +- stereoisomer).
In turn, `OCC1Cc2ccccc2CN1` (centres undefined) displayed a Ki of 1.1 µM.

System in another test: not listed separately
The test can be described thus: Relative affinity for PNMT and alpha2 adrenergic receptors.
In the case of `C[C@@H]1Cc2ccc([N+](=O)[O-])cc2CN1`, the Selectivity came to 41.

Consider `OC[C@@H]1Cc2ccccc2CN1`, for which the Selectivity was determined as 1.1.

`OC[C@H]1Cc2ccccc2CN1` returned a Selectivity of 7.9.

Take `COCC1Cc2ccccc2CN1` (centres undefined): the Selectivity stood at 0.3.

Compound `OCC1Cc2ccccc2CN1` (centres undefined) returned a Selectivity of 6.

As for `NS(=O)(=O)c1ccc2c(c1)CNC(CO)C2` (centres undefined), the Selectivity is 4100.

As for `CC1Cc2ccc([N+](=O)[O-])cc2CN1` (centres undefined), the Selectivity came out at 63.

For `CS(=O)(=O)c1ccc2c(c1)CNC(CO)C2` (centres undefined), the Selectivity is 1000.

Another test deals with T2, Adrenergic receptor alpha-2 (Rattus norvegicus, UniProt P22086+P19328+P22909).
T2 sequence (P22086 whole entry): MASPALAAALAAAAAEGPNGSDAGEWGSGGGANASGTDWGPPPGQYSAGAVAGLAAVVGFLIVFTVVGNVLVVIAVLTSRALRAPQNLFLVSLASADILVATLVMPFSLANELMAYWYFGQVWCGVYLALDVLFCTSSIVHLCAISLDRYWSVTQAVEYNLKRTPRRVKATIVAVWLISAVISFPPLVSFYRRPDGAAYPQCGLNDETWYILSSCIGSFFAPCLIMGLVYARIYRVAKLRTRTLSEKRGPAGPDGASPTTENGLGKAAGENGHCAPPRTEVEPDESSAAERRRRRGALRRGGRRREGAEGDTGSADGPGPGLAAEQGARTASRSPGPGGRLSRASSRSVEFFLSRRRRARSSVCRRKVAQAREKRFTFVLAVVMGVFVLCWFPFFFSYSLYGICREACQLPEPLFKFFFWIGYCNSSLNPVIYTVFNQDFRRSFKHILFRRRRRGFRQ
T2 sequence (P19328 whole entry): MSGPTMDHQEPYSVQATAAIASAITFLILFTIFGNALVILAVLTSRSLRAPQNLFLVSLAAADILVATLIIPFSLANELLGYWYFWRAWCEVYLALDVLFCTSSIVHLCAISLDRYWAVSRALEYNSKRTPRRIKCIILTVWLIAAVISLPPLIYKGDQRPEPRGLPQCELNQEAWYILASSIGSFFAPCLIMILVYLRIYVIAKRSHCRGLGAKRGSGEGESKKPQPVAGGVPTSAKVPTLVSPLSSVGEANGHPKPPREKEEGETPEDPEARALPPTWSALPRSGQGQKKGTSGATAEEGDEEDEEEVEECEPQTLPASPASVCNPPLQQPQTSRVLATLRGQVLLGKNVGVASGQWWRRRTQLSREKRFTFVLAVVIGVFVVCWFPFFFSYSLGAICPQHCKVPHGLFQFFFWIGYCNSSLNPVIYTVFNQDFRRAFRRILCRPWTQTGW
T2 sequence (P22909 whole entry): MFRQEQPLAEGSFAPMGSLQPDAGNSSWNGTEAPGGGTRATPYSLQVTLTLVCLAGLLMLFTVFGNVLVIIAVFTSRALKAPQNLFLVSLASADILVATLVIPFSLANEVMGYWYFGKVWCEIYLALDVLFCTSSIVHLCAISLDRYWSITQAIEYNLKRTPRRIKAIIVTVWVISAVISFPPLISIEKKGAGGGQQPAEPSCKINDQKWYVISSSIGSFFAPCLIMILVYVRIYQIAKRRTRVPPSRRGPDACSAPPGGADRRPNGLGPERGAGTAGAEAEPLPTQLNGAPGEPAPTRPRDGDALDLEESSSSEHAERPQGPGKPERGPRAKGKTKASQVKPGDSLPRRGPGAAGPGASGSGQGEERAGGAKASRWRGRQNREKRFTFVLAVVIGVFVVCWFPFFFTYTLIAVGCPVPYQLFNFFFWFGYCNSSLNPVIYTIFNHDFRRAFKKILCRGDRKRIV
Kind of test: In vitro binding affinity towards cortical membranes of male Sprague-Dawley rats alpha-2 adrenergic receptor by replacing [3H]clonidine. The method in brief: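 Rat cortex (male Sprague-Dawley) homogenised in ice-cold 50 mM Tris/HCl pH 7.7, washed by three 50000g spins. Tissue incubated with 4.0 nM [3H]clonidine (final) and drug at five concentrations over a 16-fold range, 25 °C for 30 min. Bound ligand collected by vacuum filtration on GF/B filters and counted. Nonspecific binding set with 2 μM phentolamine. Quadruplicate. IC50 from log-probit analysis; Ki = IC50/(1+[clonidine]/KD).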
`CCC1Cc2ccccc2CN1` (centres undefined) displayed a Ki of 0.66 µM.

Another test addresses T3, Phenylethanolamine N-methyltransferase (Bos taurus) (UniProt P10938).
T3 sequence (whole entry): T1 sequence (P10938 whole entry)
Kind of test: Stereo selectivity ratio for PNMT(-)/(+ ) activities.
As for `C[C@@H]1Cc2ccc([N+](=O)[O-])cc2CN1`, the Ratio is 5.2.

With `OC[C@H]1Cc2ccccc2CN1`, the Ratio was determined as 27.

For the next test, the target named is T1, Phenylethanolamine N-methyltransferase. The test can be described thus: Inhibition of bovine adrenal Phenylethanolamine N-Methyltransferase.
The compound `C[C@@H]1Cc2ccc([N+](=O)[O-])cc2CN1` came in with an inhibition constant (Ki) of 1.3 µM.

`O=[N+]([O-])c1ccc2c(c1)CNC(CO)C2` (centres undefined) had an inhibition constant (Ki) of 0.29 µM.

The compound `OC[C@@H]1Cc2ccccc2CN1` yielded an inhibitory constant (Ki) of 15 µM.

Compound `OC[C@H]1Cc2ccccc2CN1` had a Ki of 0.56 µM.

Consider `COCC1Cc2ccccc2CN1` (centres undefined), for which the inhibition constant Ki was 9.2 µM.

`O=[N+]([O-])c1ccc2c(c1)CN[C@@H](CO)C2` gave an inhibitory constant (Ki) of 0.24 µM.

With `NS(=O)(=O)c1ccc2c(c1)CNC(CO)C2` (centres undefined), affinity was put at a Ki of 0.34 µM.

`C[C@H]1Cc2ccc([N+](=O)[O-])cc2CN1` returned an inhibition constant (Ki) of 0.25 µM.

With `CC1Cc2ccc([N+](=O)[O-])cc2CN1` (centres undefined), the affinity corresponds to a Ki of 0.49 µM.

`CS(=O)(=O)c1ccc2c(c1)CNC(CO)C2` (centres undefined) came in with an inhibitory constant (Ki) of 0.64 µM.

For the compound `O=[N+]([O-])c1ccc2c(c1)CN[C@H](CO)C2`, the Ki was 0.9 µM.

The next test concerns the target Adrenergic receptor alpha-2 (Rattus norvegicus) (UniProt P22086+P19328+P22909). Kind of test: Stereo selectivity ratio for alpha-2(-)/(+) activities.
As to `C[C@@H]1Cc2ccc([N+](=O)[O-])cc2CN1`, the Ratio came to 2.8.

For `OC[C@H]1Cc2ccccc2CN1`, the Ratio was 3.9.

Another test deals with T2, Adrenergic receptor alpha-2. The test can be described thus: Displacement of [3H]clonidine from Alpha-2 adrenergic receptor of rat cortical membranes. The test is classed as cell membranes, Membrane. The method in brief: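 Male Sprague-Dawley rat cortex homogenized in ice-cold 50 mM Tris/HCl (pH 7.7 at 25 °C), washed by three 50000g spins, resuspended at 200 volumes. [3H]clonidine 4.0 nM final; 25 °C, 30 min; terminated by vacuum filtration on GF/B filters and scintillation counting. Nonspecific binding with 2 μM phentolamine.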
Compound `NC(=O)C1Cc2ccccc2CN1` (centres undefined) had a Ki of 250 µM.

Turning to `COC(=O)C1Cc2ccccc2CN1` (centres undefined), the Ki was 11 µM.

On to `CC1Cc2ccc([N+](=O)[O-])cc2CN1` (centres undefined), for which the inhibitory constant (Ki) came to 31 µM.
